The text below walks through data of article PMC4141080 (FEBS Open Bio, 2014).

Holding throughout (format): biochemical, Aplysia kurodai
Common to all, as to conditions: standard assay 37 °C; pH of kinetics not told

Assay [1] has as its system ApAGL74 (74-kDa α-glucosidase). As to the kind of experiment: fluorometric 4-methylumbelliferone release. Summed up:
(§1)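 Each α-glucosidase was purified from sea hare digestive fluid. The fluid was squeezed from the stomach lumen, cut with 0–60% ammonium sulfate, then run through ion-exchange, phenyl-Sepharose, Sephacryl S-100 and Mono Q chromatography, with purity checked by SDS–PAGE. Substrate was 4-MU-α-glucoside. Released 4-methylumbelliferone was read fluorometrically (ex 365 nm, em 450 nm). One unit releases 1 μmol 4-methylumbelliferone/min at 37 °C.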

Assay [2] has as its system ApAGL86 (86-kDa α-glucosidase). Description: fluorometric 4-methylumbelliferone release. Summed up:
as §1

The test system of assay [3] is ApAGL74 (74-kDa α-glucosidase). Description: glucose release. Summed up:
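The α-glucosidase was purified chromatographically from the ammonium sulfate (0–60%) fraction of stomach-lumen digestive fluid of sea hare. Glucose liberated from substrate was quantified with a glucose oxidase-based kit.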

Assay [4] deals with ApAGL86 (86-kDa α-glucosidase). As to the kind of experiment: glucose release.

The Km is the substrate concentration at which the rate is half of its maximum. `Cc1cc(=O)oc2cc(O[C@H]3O[C@H](CO)[C@@H](O)[C@H](O)[C@H]3O)ccc12` [4MU-α-glucoside]: the Km in assay [1] is 0.0479 ± 0.0106 mM; in assay [2], 0.412 ± 0.006 mM.

Take `OC[C@H]1O[C@@](CO)(O[C@H]2O[C@H](CO)[C@@H](O)[C@H](O)[C@H]2O)[C@@H](O)[C@@H]1O` [Sucrose]: the Km in assay [3] is 31.7 ± 2.1 mM; in assay [4] it was 33.6 ± 1.55 mM.

On to `OC[C@H]1O[C@H](OC[C@H]2OC(O)[C@H](O)[C@@H](O)[C@@H]2O)[C@H](O)[C@@H](O)[C@@H]1O` (stereo partly shown) [Isomaltose], for which the results for the Km in assay [3] and in assay [4] were 14.2 ± 0.9 mM and 16.5 ± 0.05 mM, respectively.

Regarding `OC[C@H]1O[C@H](O[C@H]2[C@H](O)[C@@H](O)C(O)O[C@@H]2CO)[C@H](O)[C@@H](O)[C@@H]1O` (stereo partly shown) [Maltose], the Km in assay [3] was 4.98 ± 0.06 mM.
